This is an account of results in ChEMBL document CHEMBL1122757, “Angiotensin II: dependence of hormone affinity on the electronegativity of a single side chain” (1984).

Each structure is given as a SMILES string. Square brackets hold non-standard residues; d marks the D form. Peptide text beside a SMILES is read from it. Sar = CNCC(=O)O

Test [1] concerns the target T1, Type-1 angiotensin II receptor (Bos taurus) (UniProt P25104).
T1 sequence (whole entry): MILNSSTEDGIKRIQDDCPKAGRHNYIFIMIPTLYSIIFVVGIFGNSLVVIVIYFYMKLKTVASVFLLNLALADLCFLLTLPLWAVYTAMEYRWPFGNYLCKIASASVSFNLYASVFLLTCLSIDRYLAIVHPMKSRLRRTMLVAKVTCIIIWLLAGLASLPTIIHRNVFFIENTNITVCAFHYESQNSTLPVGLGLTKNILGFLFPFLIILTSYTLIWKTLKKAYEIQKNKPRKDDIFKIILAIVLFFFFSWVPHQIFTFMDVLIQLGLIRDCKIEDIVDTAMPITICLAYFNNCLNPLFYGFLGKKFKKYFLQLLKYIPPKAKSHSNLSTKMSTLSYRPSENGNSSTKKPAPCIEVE
Kind of test: Displacement of [3H]AT from angiotensin II receptor in bovine adrenocortical membranes. Type of test: cell membranes. The method in brief:
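Bovine adrenal glands taken fresh at slaughter, kept in ice-cold saline and dissected; purified adrenal microsomal membranes (~50-100 μg protein) in 100 μL assay buffer with [Sar1,(3',5'-3H2-4'-NH2)Phe4]AT at 5 × 10^-9 M. Competitor 10^-9 to 10^-4 M. Triplicate, 20 °C, 15 min. Filtration on nitrocellulose, scintillation counting. Nonspecific binding with 10^-4 M unlabeled AT. Specific binding as B/BO. At least nine independent experiments; RA given relative to standard.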
(In general: Displacement assays read how much labelled ligand stays bound in the presence of the test substance.)

The species entered for a further test is Oryctolagus cuniculus. As to the kind of experiment: In vitro biological activity on rabbit aorta strip. Type of test: functional. Summed up:
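Isolated rabbit aorta strips under 2 g tension, adjusted during a 60–90-min equilibration, with bath fluid changed every 10–15 min. Peptides added to the tissue bath, concentrations stated as final bath concentrations. Contractile responses recorded with force-displacement transducers.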

The next test relates to Rattus norvegicus. Kind of test: In vivo biological activity on the blood pressure of the anesthetized rat. In kind it is functional.

Compound `CNCC(=O)N[C@@H](CCCN=C(N)N)C(=O)N[C@H](C(=O)N[C@@H](Cc1ccc(O)c([N+](=O)[O-])c1)C(=O)N[C@H](C(=O)N[C@@H](Cc1c[nH]cn1)C(=O)N1CCC[C@@H]1C(=O)N[C@@H](Cc1ccccc1)C(=O)O)C(C)C)C(C)C` gave an Activity in test [1] of 75%.

`CNCC(=O)N[C@@H](CCCN=C(N)N)C(=O)N[C@H](C(=O)N[C@@H](Cc1ccc(N=[N+]=[N-])cc1)C(=O)N[C@H](C(=O)N[C@@H](Cc1c[nH]cn1)C(=O)N1CCC[C@H]1C(=O)N[C@@H](Cc1ccccc1)C(=O)O)C(C)C)C(C)C` gave an Activity in the test filed under Oryctolagus cuniculus of 0.3%.

`CNCC(=O)N[C@@H](CCCN=C(N)N)C(=O)N[C@H](C(=O)N[C@@H](Cc1ccc(N)cc1)C(=O)N[C@H](C(=O)N[C@@H](Cc1c[nH]cn1)C(=O)N1CCC[C@@H]1C(=O)N[C@@H](Cc1ccccc1)C(=O)O)C(C)C)C(C)C` registered an Activity in test [1] of 28%.

The compound `CNCC(=O)N[C@@H](CCCN=C(N)N)C(=O)N[C@H](C(=O)N[C@@H](Cc1ccc(N=[N+]=[N-])cc1)C(=O)N[C@H](C(=O)N[C@@H](Cc1c[nH]cn1)C(=O)N1CCC[C@@H]1C(=O)N[C@@H](Cc1ccccc1)C(=O)O)C(C)C)C(C)C` registered an Activity in test [1] of 2.6%.

As to `CNCC(=O)N[C@@H](CCCN=C(N)N)C(=O)N[C@H](C(=O)N[C@@H](Cc1cc(I)c(N)c(I)c1)C(=O)N[C@H](C(=O)N[C@@H](Cc1c[nH]cn1)C(=O)N1CCC[C@H]1C(=O)N[C@@H](Cc1ccccc1)C(=O)O)C(C)C)C(C)C`, the Activity was 2.7% in the test filed under Oryctolagus cuniculus and 5.3% with Rattus norvegicus.

Regarding `CNCC(=O)N[C@@H](CCCN=C(N)N)C(=O)N[C@H](C(=O)N[C@@H](Cc1ccccc1)C(=O)N[C@H](C(=O)N[C@@H](Cc1c[nH]cn1)C(=O)N1CCC[C@@H]1C(=O)N[C@@H](Cc1ccccc1)C(=O)O)C(C)C)C(C)C`, the Activity in test [1] amounted to 18%.

For `CNCC(=O)N[C@@H](CCCN=C(N)N)C(=O)N[C@H](C(=O)N[C@@H](Cc1cc([N+](=O)[O-])c(O)c([N+](=O)[O-])c1)C(=O)N[C@H](C(=O)N[C@@H](Cc1c[nH]cn1)C(=O)N1CCC[C@H]1C(=O)N[C@@H](Cc1ccccc1)C(=O)O)C(C)C)C(C)C`, the Activity in the test listed under Oryctolagus cuniculus is 7.8%; in the test with Rattus norvegicus, 0.5%.

Turning to `CNCC(=O)N[C@@H](CCCN=C(N)N)C(=O)N[C@H](C(=O)N[C@@H](Cc1ccc(S(=O)(=O)O)cc1)C(=O)N[C@H](C(=O)N[C@@H](Cc1c[nH]cn1)C(=O)N1CCC[C@H]1C(=O)N[C@@H](Cc1ccccc1)C(=O)O)C(C)C)C(C)C`, the Activity in the test filed under Oryctolagus cuniculus and in the test with Rattus norvegicus was 0% in each case.

In the case of `CNCC(=O)N[C@@H](CCCN=C(N)N)C(=O)N[C@H](C(=O)N[C@@H](Cc1ccc(O)c(Cl)c1)C(=O)N[C@H](C(=O)N[C@@H](Cc1c[nH]cn1)C(=O)N1CCC[C@@H]1C(=O)N[C@@H](Cc1ccccc1)C(=O)O)C(C)C)C(C)C`, the Activity in test [1] was 87%.

For `CNCC(=O)N[C@@H](CCCN=C(N)N)C(=O)N[C@H](C(=O)N[C@@H](Cc1cc(Cl)c(O)c(Cl)c1)C(=O)N[C@H](C(=O)N[C@@H](Cc1c[nH]cn1)C(=O)N1CCC[C@H]1C(=O)N[C@@H](Cc1ccccc1)C(=O)O)C(C)C)C(C)C`, the Activity in the test filed under Oryctolagus cuniculus amounted to 22%; in the test with Rattus norvegicus it was 19%.

Turning to `CNCC(=O)N[C@@H](CCCN=C(N)N)C(=O)N[C@H](C(=O)N[C@@H](Cc1ccc(O)cc1)C(=O)N[C@H](C(=O)N[C@@H](Cc1c[nH]cn1)C(=O)N1CCC[C@@H]1C(=O)N[C@@H](Cc1ccccc1)C(=O)O)C(C)C)C(C)C` (H-[Sar]RVYVH[dP]F-OH), the Activity in test [1] came to 100%.

`CNCC(=O)N[C@@H](CCCN=C(N)N)C(=O)N[C@H](C(=O)N[C@@H](Cc1ccc(N)cc1)C(=O)N[C@H](C(=O)N[C@@H](Cc1c[nH]cn1)C(=O)N1CCC[C@H]1C(=O)N[C@@H](Cc1ccccc1)C(=O)O)C(C)C)C(C)C`: the Activity in the test listed under Oryctolagus cuniculus is 15%; in the test on Rattus norvegicus it was 14%.

Compound `CNCC(=O)N[C@@H](CCCN=C(N)N)C(=O)N[C@H](C(=O)N[C@@H](Cc1ccc([N+](=O)[O-])cc1)C(=O)N[C@H](C(=O)N[C@@H](Cc1c[nH]cn1)C(=O)N1CCC[C@@H]1C(=O)N[C@@H](Cc1ccccc1)C(=O)O)C(C)C)C(C)C` displayed an Activity in test [1] of 1.5%.

On to `CNCC(=O)N[C@@H](CCCN=C(N)N)C(=O)N[C@H](C(=O)N[C@@H](Cc1ccc([N+](=O)[O-])cc1)C(=O)N[C@H](C(=O)N[C@@H](Cc1c[nH]cn1)C(=O)N1CCC[C@H]1C(=O)N[C@@H](Cc1ccccc1)C(=O)O)C(C)C)C(C)C`, for which the Activity in the test filed under Oryctolagus cuniculus worked out at 0%; in the test with Rattus norvegicus, 0.2%.

In test [1], `CNCC(=O)N[C@@H](CCCN=C(N)N)C(=O)N[C@H](C(=O)N[C@@H](Cc1cc(Cl)c(O)c(Cl)c1)C(=O)N[C@H](C(=O)N[C@@H](Cc1c[nH]cn1)C(=O)N1CCC[C@@H]1C(=O)N[C@@H](Cc1ccccc1)C(=O)O)C(C)C)C(C)C` registered an Activity of 28%.

With `CNCC(=O)N[C@@H](CCCN=C(N)N)C(=O)N[C@H](C(=O)N[C@@H](Cc1ccc(O)c(N=[N+]=[N-])c1)C(=O)N[C@H](C(=O)N[C@@H](Cc1c[nH]cn1)C(=O)N1CCC[C@H]1C(=O)N[C@@H](Cc1ccccc1)C(=O)O)C(C)C)C(C)C`, the Activity in the test listed under Oryctolagus cuniculus and in the test with Rattus norvegicus was 63% each time.

On to `CNCC(=O)N[C@@H](CCCN=C(N)N)C(=O)N[C@H](C(=O)N[C@@H](Cc1ccc(O)c(N)c1)C(=O)N[C@H](C(=O)N[C@@H](Cc1c[nH]cn1)C(=O)N1CCC[C@@H]1C(=O)N[C@@H](Cc1ccccc1)C(=O)O)C(C)C)C(C)C`, for which the Activity in test [1] was found to be 132%.

For the compound `CNCC(=O)N[C@@H](CCCN=C(N)N)C(=O)N[C@H](C(=O)N[C@@H](Cc1ccc(S(N)(=O)=O)cc1)C(=O)N[C@H](C(=O)N[C@@H](Cc1c[nH]cn1)C(=O)N1CCC[C@@H]1C(=O)N[C@@H](Cc1ccccc1)C(=O)O)C(C)C)C(C)C`, the Activity in test [1] came out at 3.8%.

`CNCC(=O)N[C@@H](CCCN=C(N)N)C(=O)N[C@H](C(=O)N[C@@H](Cc1ccc(O)c(N)c1)C(=O)N[C@H](C(=O)N[C@@H](Cc1c[nH]cn1)C(=O)N1CCC[C@H]1C(=O)N[C@@H](Cc1ccccc1)C(=O)O)C(C)C)C(C)C`: the Activity in the test filed under Oryctolagus cuniculus was determined as 120%; with Rattus norvegicus it was 184%.

For the compound `CNCC(=O)N[C@@H](CCCN=C(N)N)C(=O)N[C@H](C(=O)N[C@@H](Cc1ccc(O)c([N+](=O)[O-])c1)C(=O)N[C@H](C(=O)N[C@@H](Cc1c[nH]cn1)C(=O)N1CCC[C@H]1C(=O)N[C@@H](Cc1ccccc1)C(=O)O)C(C)C)C(C)C`, the Activity amounted to 38% in the test listed under Oryctolagus cuniculus and 16% in the test with Rattus norvegicus.

With `CNCC(=O)N[C@@H](CCCN=C(N)N)C(=O)N[C@H](C(=O)N[C@@H](Cc1ccc(S(N)(=O)=O)cc1)C(=O)N[C@H](C(=O)N[C@@H](Cc1c[nH]cn1)C(=O)N1CCC[C@H]1C(=O)N[C@@H](Cc1ccccc1)C(=O)O)C(C)C)C(C)C`, the Activity came out at 3.2% in the test filed under Oryctolagus cuniculus and 0.9% in the test with Rattus norvegicus.

In test [1], `CNCC(=O)N[C@@H](CCCN=C(N)N)C(=O)N[C@H](C(=O)N[C@@H](Cc1ccc(O)c(N=[N+]=[N-])c1)C(=O)N[C@H](C(=O)N[C@@H](Cc1c[nH]cn1)C(=O)N1CCC[C@@H]1C(=O)N[C@@H](Cc1ccccc1)C(=O)O)C(C)C)C(C)C` came in with an Activity of 61%.

For the compound `CNCC(=O)N[C@@H](CCCN=C(N)N)C(=O)N[C@H](C(=O)N[C@@H](Cc1cc(I)c(N)c(I)c1)C(=O)N[C@H](C(=O)N[C@@H](Cc1c[nH]cn1)C(=O)N1CCC[C@@H]1C(=O)N[C@@H](Cc1ccccc1)C(=O)O)C(C)C)C(C)C`, the Activity in test [1] is 16%.

Turning to `CNCC(=O)N[C@@H](CCCN=C(N)N)C(=O)N[C@H](C(=O)N[C@@H](Cc1ccc(O)cc1)C(=O)N[C@H](C(=O)N[C@@H](Cc1c[nH]cn1)C(=O)N1CCC[C@H]1C(=O)N[C@@H](Cc1ccccc1)C(=O)O)C(C)C)C(C)C` (H-[Sar]RVYVHPF-OH), the Activity in the test listed under Oryctolagus cuniculus and in the test on Rattus norvegicus was 100% in each case.

`CNCC(=O)N[C@@H](CCCN=C(N)N)C(=O)N[C@H](C(=O)N[C@@H](Cc1ccc(S)cc1)C(=O)N[C@H](C(=O)N[C@@H](Cc1c[nH]cn1)C(=O)N1CCC[C@@H]1C(=O)N[C@@H](Cc1ccccc1)C(=O)O)C(C)C)C(C)C` registered an Activity in test [1] of 0.5%.

Take `CNCC(=O)N[C@@H](CCCN=C(N)N)C(=O)N[C@H](C(=O)N[C@@H](Cc1ccc(S(=O)(=O)O)cc1)C(=O)N[C@H](C(=O)N[C@@H](Cc1c[nH]cn1)C(=O)N1CCC[C@@H]1C(=O)N[C@@H](Cc1ccccc1)C(=O)O)C(C)C)C(C)C`: the Activity in test [1] amounted to 0%.

For the compound `CNCC(=O)N[C@@H](CCCN=C(N)N)C(=O)N[C@H](C(=O)N[C@@H](Cc1ccc(S)cc1)C(=O)N[C@H](C(=O)N[C@@H](Cc1c[nH]cn1)C(=O)N1CCC[C@H]1C(=O)N[C@@H](Cc1ccccc1)C(=O)O)C(C)C)C(C)C`, the Activity in the test filed under Oryctolagus cuniculus stood at 0.9%.

For the compound `CNCC(=O)N[C@@H](CCCN=C(N)N)C(=O)N[C@H](C(=O)N[C@@H](Cc1ccc(O)c(Cl)c1)C(=O)N[C@H](C(=O)N[C@@H](Cc1c[nH]cn1)C(=O)N1CCC[C@H]1C(=O)N[C@@H](Cc1ccccc1)C(=O)O)C(C)C)C(C)C`, the Activity in the test listed under Oryctolagus cuniculus stood at 103%; in the test with Rattus norvegicus, 82%.

For the compound `CNCC(=O)N[C@@H](CCCN=C(N)N)C(=O)N[C@H](C(=O)N[C@@H](Cc1cc([N+](=O)[O-])c(O)c([N+](=O)[O-])c1)C(=O)N[C@H](C(=O)N[C@@H](Cc1c[nH]cn1)C(=O)N1CCC[C@@H]1C(=O)N[C@@H](Cc1ccccc1)C(=O)O)C(C)C)C(C)C`, in test [1], the Activity was 1.5%.
